Data as given in ChEMBL document CHEMBL1275524, “Activities of antifungal agents against yeasts and filamentous fungi: assessment according to the methodology of the European Committee on Antimicrobial Susceptibility Testing” (2008).
In brackets after ≈: the same amount, converted by molar mass.

How the values were obtained:
[1] = system: Meyerozyma guilliermondii; assay: Antifungal activity against Candida guilliermondii by EUCAST method; format: functional
Outline: (§1)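 Broth microdilution in flat-bottom plates in RPMI 1640 with 2% glucose; inoculum 0.5 × 105 to 2.5 × 10^5 CFU/ml. MICs were read spectrophotometrically at 24 h. AMB endpoint: ≥90% growth reduction vs drug-free control well. Azole and CPF endpoint: 50% reduction in optical density. MFC was taken as the lowest concentration giving 99% killing.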

Aspergillus niger = assay: Antifungal activity against Aspergillus niger; format: functional
Cunninghamella = assay: Antifungal activity against Cunninghamella species by EUCAST method; format: functional
Talaromyces marneffei [2] = assay: Antifungal activity against Penicillium marneffei; format: functional
Geotrichum candidum [3] = assay: Antifungal activity against Geotrichum candidum by EUCAST method; format: functional
[4] = Antifungal activity against Rhizopus microsporus var. oligosporus; format: functional
Outline: (§2)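 Broth microdilution following the EUCAST reference procedure for spore-forming moulds, in flat-bottom plates with RPMI 1640 plus 2% glucose. Inoculum was 2 × 10^5 to 5 × 10^5 CFU/ml. MICs were read visually at 24 and 48 h as 100% growth reduction versus a drug-free control for polyenes and azoles. MEC was used for caspofungin. Tests were run in duplicate and repeated twice.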

Lichtheimia corymbifera = assay: Antifungal activity against Absidia corymbifera by EUCAST method; format: functional
Penicillium sp. = assay: Antifungal activity against Penicillium species; format: functional
Aspergillus terreus [5] = assay: Antifungal activity against Aspergillus terreus; format: functional
Geotrichum candidum [6] = assay: Antifungal activity against Geotrichum candidum; format: functional
Aspergillus terreus [7] = assay: Antifungal activity against Aspergillus terreus by EUCAST method; format: functional
Lomentospora prolificans = assay: Antifungal activity against Scedosporium prolificans; format: functional; outline: as §2
Aspergillus flavus = assay: Antifungal activity against Aspergillus flavus; format: functional
Absidia [8] = assay: Antifungal activity against Absidia species; format: functional
Pichia kudriavzevii [9] = assay: Antifungal activity against Candida krusei by EUCAST method; format: functional; outline: as §1
Saccharomyces cerevisiae [10] = assay: Antifungal activity against Saccharomyces cerevisiae; format: functional
Outline: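 Broth microdilution following EUCAST for fermentative yeasts, in flat-bottom plates with RPMI 1640 plus 2% glucose. Inoculum was 0.5 × 10^5 to 2.5 × 10^5 CFU/ml. End points were read spectrophotometrically at 24 h: ≥90% growth reduction versus a drug-free control for amphotericin B, and 50% OD reduction for azoles and caspofungin. MFC was the lowest concentration giving 99% killing.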

[11] = Antifungal activity against Cryptococcus neoformans var. neoformans by EUCAST method; format: functional; details: Cryptococcus deneoformans
Outline: (§3)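 EUCAST yeast microdilution, modified for nonfermentative yeasts: plates were sealed and agitated at 350 rpm and 30°C for 48 h.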

Curvularia lunata = assay: Antifungal activity against Curvularia lunata; format: functional
Curvularia australiensis = assay: Antifungal activity against Bipolaris australiensis; format: functional
Outline: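 Dematiaceous fungi were tested by the EUCAST spore-forming mold reference procedure: flat-bottom microdilution plates, RPMI 1640 plus 2% glucose, inoculum 2 × 105 to 5 × 10^5 CFU/ml. Endpoints were read visually at 24 and 48 h. Polyenes and azoles: 100% growth reduction vs drug-free control. CPF: minimum effective concentration. Run in duplicate and repeated twice.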

Candida parapsilosis = assay: Antifungal activity against Candida parapsilosis; format: functional; details: Lodderomyces parapsilosis; outline: as §1
Absidia [12] = assay: Antifungal activity against Absidia species by EUCAST method; format: functional
Cryptococcus gattii [13] = assay: Antifungal activity against Cryptococcus neoformans var. gattii; format: functional, Cryptococcus bacillisporus; outline: as §3
Pichia kudriavzevii [14] = assay: Antifungal activity against Candida krusei; format: functional
Outline: (§4)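 EUCAST broth microdilution for yeasts in flat-bottom plates, RPMI 1640 with 2% glucose, inoculum 0.5 × 105 to 2.5 × 10^5 CFU/ml. […] MFC is the lowest concentration giving 99% killing.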

Rhizopus [15] = assay: Antifungal activity against Rhizopus species; format: functional; outline: as §2
Sporothrix schenckii = assay: Antifungal activity against Sporothrix schenckii; format: functional; outline: as §2
Clavispora lusitaniae = assay: Antifungal activity against Candida lusitaniae by EUCAST method; format: functional; outline: as §1
Fusarium oxysporum [16] = assay: Antifungal activity against Fusarium oxysporum; format: functional
Fusarium oxysporum [17] = assay: Antifungal activity against Fusarium oxysporum by EUCAST method; format: functional
Candida tropicalis = assay: Antifungal activity against Candida tropicalis; format: functional; outline: as §1
Trichosporon inkin = assay: Antifungal activity against Trichosporon inkin by EUCAST method; format: functional
Outline: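 Nonfermentative yeasts were tested by the EUCAST microdilution recommendations with one change: plates were sealed and agitated at 350 rpm and 30°C for 48 h.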

Saccharomyces cerevisiae [18] = assay: Antifungal activity against Saccharomyces cerevisiae by EUCAST method; format: functional; outline: as §4
Talaromyces marneffei [19] = assay: Antifungal activity against Penicillium marneffei by EUCAST method; format: functional
Rhizopus [20] = assay: Antifungal activity against Rhizopus species by EUCAST method; format: functional; outline: as §2
[21] = Antifungal activity against Cryptococcus neoformans var. neoformans; format: functional; details: Cryptococcus deneoformans; outline: as §3
Cryptococcus gattii [22] = assay: Antifungal activity against Cryptococcus neoformans var. gattii by EUCAST method; format: functional, Cryptococcus bacillisporus; outline: as §3

Which MIC [1] does the source give for `C[C@@H]1[C@H](O)[C@@H](C)/C=C/C=C/C=C/C=C/C=C/C=C/C=C/[C@H](O[C@@H]2O[C@H](C)[C@@H](O)[C@H](N)[C@@H]2O)C[C@@H]2O[C@](O)(C[C@@H](O)C[C@@H](O)[C@H](O)CC[C@@H](O)C[C@@H](O)CC(=O)O[C@H]1C)C[C@H](O)[C@H]2C(=O)O` [AMPHOTERICIN B] here?
Its MIC is 1 µg/mL (≈ 1.08 µM).

What about the MFC (Aspergillus niger) of the same molecule?
The MFC was over 4 µg/mL.

What about the MIC (Cunninghamella) of the same molecule?
The MIC was 2.25 µg/mL (≈ 2.43 µM).

What about the MFC (Talaromyces marneffei [2]) of the same molecule?
The MFC was over 4 µg/mL.

And the MIC (Geotrichum candidum [3])?
The MIC was 1.5 µg/mL (≈ 1.62 µM).

And the MFC [4]?
The MFC was 4 µg/mL (≈ 4.33 µM).

And the MIC (Lichtheimia corymbifera)?
The MIC was 1 µg/mL (≈ 1.08 µM).

And the MFC (Penicillium sp.)?
The MFC was over 4 µg/mL.

What about the MFC (Aspergillus terreus [5]) of the same molecule?
Its MFC is over 4 µg/mL.

What about the MFC (Geotrichum candidum [6]) of the same molecule?
The MFC was over 4 µg/mL.

And the MIC (Aspergillus terreus [7])?
The MIC was 2.82 µg/mL (≈ 3.05 µM).

And the MFC (Lomentospora prolificans)?
The MFC was over 8 µg/mL.

And the MFC (Aspergillus flavus)?
The MFC was over 4 µg/mL.

What about the MFC (Absidia [8]) of the same molecule?
The MFC was 1 µg/mL (≈ 1.08 µM).

And the MIC (Pichia kudriavzevii [9])?
The MIC was 0.51 µg/mL (≈ 0.552 µM).

And the MFC (Saccharomyces cerevisiae [10])?
The MFC was over 4 µg/mL.

What about the MIC [11] of the same molecule?
The MIC was 0.75 µg/mL (≈ 0.812 µM).

And the MFC (Curvularia lunata)?
The MFC was 1 µg/mL (≈ 1.08 µM).

What about the MFC (Curvularia australiensis) of the same molecule?
The MFC was 1 µg/mL (≈ 1.08 µM).

What about the MFC (Candida parapsilosis) of the same molecule?
The MFC was 4 µg/mL (≈ 4.33 µM).

What about the MIC (Absidia [12]) of the same molecule?
The MIC was 0.8 µg/mL (≈ 0.866 µM).

What about the MFC (Cryptococcus gattii [13]) of the same molecule?
The MFC was 1 µg/mL (≈ 1.08 µM).

What about the MFC (Pichia kudriavzevii [14]) of the same molecule?
The MFC was 0.5 µg/mL (≈ 0.541 µM).

What about the MFC (Rhizopus [15]) of the same molecule?
The MFC was 2 µg/mL (≈ 2.16 µM).

What about the MFC (Sporothrix schenckii) of the same molecule?
Its MFC is over 8 µg/mL.

And the MIC (Clavispora lusitaniae)?
The MIC was 1.16 µg/mL (≈ 1.26 µM).

And the MFC (Fusarium oxysporum [16])?
The MFC was 1 µg/mL (≈ 1.08 µM).

What about the MIC (Fusarium oxysporum [17]) of the same molecule?
Its MIC is 2.5 µg/mL (≈ 2.71 µM).

What about the MFC (Candida tropicalis) of the same molecule?
The MFC was 0.5 µg/mL (≈ 0.541 µM).

And the MIC (Trichosporon inkin)?
Its MIC is 0.5 µg/mL (≈ 0.541 µM).

What about the MIC (Saccharomyces cerevisiae [18]) of the same molecule?
The MIC was 0.66 µg/mL (≈ 0.714 µM).

What about the MIC (Talaromyces marneffei [19]) of the same molecule?
The MIC was 1.5 µg/mL (≈ 1.62 µM).

And the MIC (Rhizopus [20])?
The MIC was 2.08 µg/mL (≈ 2.25 µM).

What about the MFC [21] of the same molecule?
The MFC was 1 µg/mL (≈ 1.08 µM).

And the MIC (Cryptococcus gattii [22])?
Its MIC is 0.66 µg/mL (≈ 0.714 µM).
